Results on 51 compounds are retold here after ChEMBL document CHEMBL1149380, “Synthesis of thieno[2,3-b]pyridinones acting as cytoprotectants and as inhibitors of [3H]glycine binding to the N-methyl-D-aspartate (NMDA) receptor” (J Med Chem, 2006).

The target in one data set is Glutamate NMDA receptor. The data set is described as follows: Inhibition of [3H]glycine binding to NMDA receptor in rat brain membranes. The class given is cell membranes. Summed up:
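[3H]glycine displaced from rat hippocampal membranes in presence of 10 µM glutamic acid; 4-5 inhibitor concentrations giving 20-90% inhibition of specific binding; Ki derived; number of experiments given per value.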

The test system of another data set is L cells. The data set is described as follows: Cytotoxicity against mouse fibroblast L(tk-) cells transfected with human NMDA using LDH assay. The format is functional, cell-based. As to conditions: L929. In a few lines:
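Mouse L(tk-) fibroblast clone L12-G10 co-transfected with dexamethasone-inducible human NR1a/NR2A; seeded 15 × 10^3 cells/well, grown overnight, then receptor expression induced with 4 µM dexamethasone in Mg2+-free medium with 5% FCS (supplies glutamate and glycine) and 50 mM KCl. Compounds added at increasing, trypan-blue-verified nontoxic concentrations for 24 h. Cell death read as LDH release (INT formazan, 490 nm) relative to total LDH; four-parameter logistic fit for IC50.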

Data set [1] has as its system Rattus norvegicus. Description: Effect on brain tissue level after 1h at 10 mg/kg, iv. The format is ADME, organism-based, Wistar. Also noted: dose 10 mg/kg, route intravenous. As to conditions: in vivo. In a few lines:
(§1)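 Male Wistar rats given 10 mg/kg intravenously; plasma and brain tissue levels measured 6 min (n = 3) and 1 h (n = 3) after dosing; brain expressed as µmol/kg.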

Data set [2] deals with Mus musculus. Description: Protection of mice against maximal e-shock after 30 min at 43 mg/kg. The class given is functional. In a few lines: (§2)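 Male Swiss mice, 10 per dose, dosed intraperitoneally (vehicle 8 parts DMSO, 10 parts H2O); doses spanned 0.3-100 mg/kg depending on compound. Maximal electroshock applied 30 or 60 min later; tonic hind limb extension scored as unprotected. Dose-response fitted to a hyperbolic function giving ID50.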

Data set [3] deals with Rattus norvegicus. Description: Effect on brain tissue level after 6 min at 10mg/kg, iv. The class given is ADME, organism-based, Wistar. As to conditions: in vivo, 0.1 h. Summed up: as §1
The target of a further data set is D(2) dopamine receptor (Rattus norvegicus, UniProt P61169). Description: Displacement of [3H]raclopride from dopamine receptor D2 in rat striatal membrane. The format is cell membranes, Striatum.
D(2) dopamine receptor, sequence (P61169 whole entry): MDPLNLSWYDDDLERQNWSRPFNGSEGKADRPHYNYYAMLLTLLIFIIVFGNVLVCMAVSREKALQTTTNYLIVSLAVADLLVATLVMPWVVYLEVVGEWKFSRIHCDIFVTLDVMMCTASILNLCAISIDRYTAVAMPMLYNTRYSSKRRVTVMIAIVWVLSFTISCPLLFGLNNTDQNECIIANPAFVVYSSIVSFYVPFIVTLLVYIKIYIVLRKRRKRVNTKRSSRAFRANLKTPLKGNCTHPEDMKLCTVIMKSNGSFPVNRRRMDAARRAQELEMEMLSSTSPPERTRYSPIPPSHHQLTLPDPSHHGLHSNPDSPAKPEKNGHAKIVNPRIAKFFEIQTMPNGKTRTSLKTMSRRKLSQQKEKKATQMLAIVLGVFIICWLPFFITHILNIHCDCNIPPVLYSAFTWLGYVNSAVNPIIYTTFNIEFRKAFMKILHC
Data set [4] relates to Mus musculus. Description: Protection of mice against maximal e-shock at 30 mg/kg. The format is functional. In a few lines:
as §2

Data set [5] has as its system Rattus norvegicus. Description: Effect on brain tissue level after 1h at 5 mg/kg, iv. The format is ADME, organism-based, Wistar. Also noted: dose 5 mg/kg, route intravenous. As to conditions: in vivo. In a few lines: (§3)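 Male Wistar rats given 5 mg/kg intravenously; plasma and brain tissue levels measured at 6 min and 1 h, n = 3 per time; brain expressed as µmol/kg.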

Data set [6] concerns Mus musculus. The data set is described as follows: Protection of mice against maximal e-shock at 0.7 mg/kg. The format is functional. In a few lines: as §2
In data set [7] the test system is Rattus norvegicus. The data set is described as follows: Effect on brain tissue level after 6 min at 5 mg/kg, iv. Also noted: dose 5 mg/kg, route intravenous. The format is ADME, organism-based, Wistar. As to conditions: in vivo, 0.1 h. Summed up:
as §3

For data set [8], the system named is Mus musculus. The data set is described as follows: Protection of mice against maximal e-shock after 60 min at 13.5 mg/kg. The format is functional. In a few lines: as §2
Data set [9] deals with Mus musculus. Description: Protection of mice against maximal e-shock after 30 min at 15.5 mg/kg. The class given is functional. In a few lines:
as §2

The structures appear in SMILES notation.

In general, Ki refers to the equilibrium dissociation constant of an inhibitor or competing ligand from its target. Compound `CC(C)c1csc2nc(O)c(-c3ccccc3)c(O)c12` yielded a Ki at Glutamate NMDA receptor of 1530 nM.
Usually IC50 stands for the concentration that inhibits the measured activity by half. On to `CCc1csc2nc(O)c(-c3cccc(Oc4ccccc4)c3)c(O)c12`, for which affinity on Glutamate NMDA receptor was put at a Ki of 179 nM. For the same compound, the IC50 in the data set with L cells was > 50000 nM.
As to `Oc1nc2sc(Cl)c(C3CC3)c2c(O)c1-c1ccccc1`, the affinity at Glutamate NMDA receptor corresponds to a Ki of 58 nM.
In the case of `CCCc1c(Cl)sc2nc(O)c(-c3cccc(Oc4ccccc4)c3)c(O)c12`, the Ki on Glutamate NMDA receptor amounted to 4.12 nM. In the data set with L cells, this compound registered an IC50 of 15900 nM.
As for `Oc1nc2sc(Br)cc2c(O)c1-c1ccccc1`, at Glutamate NMDA receptor, the Ki worked out at 1770 nM.
Still for that read-out and setting: the result for `Oc1nc2sc(Cl)c(C3CC3)c2c(O)c1-c1cccc(Oc2ccccc2)c1` reads 9.5 nM; that for `CC(C)c1c(Cl)sc2nc(S)c(-c3cccc(Oc4ccccc4)c3)c(O)c12`, 139 nM.
Same read-out and setting: the result for `Oc1nc2sc3c(c2c(O)c1-c1ccccc1)CCCC3` reads 4300 nM.
`COCc1csc2nc(O)c(-c3cccc(Oc4ccccc4)c3)c(O)c12` had a Ki at Glutamate NMDA receptor of 36 nM. In the data set with L cells, this compound registered an IC50 of 55800 nM.
Compound `Oc1nc2cscc2c(O)c1-c1ccccc1` yielded a Ki at Glutamate NMDA receptor of 26000 nM.
On Glutamate NMDA receptor, `Oc1nc2sc3c(c2c(O)c1-c1cccc(Oc2ccccc2)c1)CCCC3` showed a Ki of 392 nM. Besides, the concentration for half-maximal inhibition (IC50) with L cells was > 30000 nM.
Regarding `CC(C)c1c(Cl)sc2nc(O)c(-c3ccccc3)c(O)c12`, on Glutamate NMDA receptor, the Ki is 6.6 nM.
Compound `CC(C)c1c(Cl)sc2nc(O)c(-c3cccc(Oc4ccccc4)c3)c(O)c12` registered a Ki on Glutamate NMDA receptor of 1.46 nM. The brain level came out at 0.28 µmol/kg in the data set on Rattus norvegicus [1] and 3.5 µmol/kg with Rattus norvegicus [3]. Besides, the Activity in the data set with Mus musculus [2] was 50%. It took 5200 nM to reach half-maximal inhibition in the data set with L cells (IC50).
On Glutamate NMDA receptor, `OCc1c(Cl)sc2nc(O)c(-c3cccc(Oc4ccccc4)c3)c(O)c12` displayed an inhibition constant Ki of 69 nM.
In turn, `Cc1cc2c(O)c(-c3ccccc3)c(O)nc2s1` returned a Ki on Glutamate NMDA receptor of 9500 nM.
The compound `CCC(C)c1c(Cl)sc2nc(O)c(-c3cccc(Oc4ccccc4)c3)c(O)c12` (centres undefined) displayed a Ki at Glutamate NMDA receptor of 2 nM. In addition, in the data set on L cells, the midpoint of inhibition, the IC50, lay at 7900 nM.
As to `NCCc1c(Cl)sc2[nH]c(=O)c(-c3cccc(Oc4ccccc4)c3)c(O)c12`, the Ki on Glutamate NMDA receptor was determined as 16500 nM. Moreover, the IC50 on D(2) dopamine receptor is > 30000 nM.
On to `CC(C)(C)c1c(Cl)sc2nc(O)c(-c3cccc(Oc4ccccc4)c3)c(O)c12`, for which, on Glutamate NMDA receptor, the affinity corresponds to a Ki of 3.3 nM. This compound showed an IC50 in the data set with L cells of 15500 nM.
For the compound `Oc1nc2sc(Cl)c(C3CCCCC3)c2c(O)c1-c1cccc(Oc2ccccc2)c1`, on Glutamate NMDA receptor, the inhibition constant Ki is > 30000 nM. Moreover, in the data set with L cells, the half-inhibitory concentration (IC50) was > 50000 nM.
On to `CCc1csc2nc(O)c(-c3ccccc3)c(O)c12`, for which affinity on Glutamate NMDA receptor was put at a Ki of 530 nM. This lies in the sub-micromolar range.
Same read-out and setting: the result for `CCc1c(Cl)sc2nc(O)c(-c3ccccc3)c(O)c12` reads 8.9 nM; that for `CCc1c(Br)sc2nc(O)c(-c3ccccc3)c(O)c12`, 10.5 nM; that for `CC(C)c1c(Cl)sc2nc(S)c(-c3ccccc3)c(O)c12`, 890 nM.
Compound `Cc1csc2nc(O)c(-c3ccccc3)c(O)c12` gave a Ki on Glutamate NMDA receptor of 8300 nM.
On the same count and under the same terms, the result for `Oc1nc2scc(C3CC3)c2c(O)c1-c1ccccc1` reads 4750 nM.
In turn, `Oc1nc2ccsc2c(O)c1-c1ccccc1` gave a Ki on Glutamate NMDA receptor of 97500 nM.
For the compound `CCC(C)c1csc2nc(O)c(-c3cccc(Oc4ccccc4)c3)c(O)c12` (centres undefined), the Ki on Glutamate NMDA receptor was found to be 96 nM. Also, in the data set on L cells, the IC50 was > 50000 nM.
`Oc1nc2sc3c(c2c(O)c1-c1cccc(Oc2ccccc2)c1)CCCS3` returned a Ki on Glutamate NMDA receptor of 37 nM. Also, the IC50 in the data set on L cells was > 250000 nM.
As for `Oc1nc2sc(Cl)cc2c(O)c1-c1cccc(Oc2ccccc2)c1`, the inhibition constant (Ki) at Glutamate NMDA receptor is 16.6 nM. In the data set with Mus musculus [4], this compound registered an Activity of 10%. This compound also showed an IC50 with L cells of 15400 nM.
On Glutamate NMDA receptor, `O=c1[nH]c2cc(Cl)ccc2c(O)c1-c1ccccc1` displayed a Ki of 151 nM.
As to `O=c1[nH]c2cc(Cl)ccc2c(O)c1-c1cccc(Oc2ccccc2)c1`, the results for the brain level in the data set with Rattus norvegicus [5] and in the data set with Rattus norvegicus [7] were 1.4 µmol/kg and 5.5 µmol/kg, respectively. In addition, the inhibition constant (Ki) on Glutamate NMDA receptor was 1.4 nM. In addition, in the data set with Mus musculus [6], the Activity was 50%.
On Glutamate NMDA receptor, `O=c1[nH]c2ccccc2c(O)c1-c1ccccc1` registered a Ki of 12200 nM.
On the same count and under the same terms, the result for `CCc1cc2c(O)c(-c3ccccc3)c(O)nc2s1` reads 3100 nM.
As for `COCc1c(Cl)sc2nc(O)c(-c3cccc(Oc4ccccc4)c3)c(O)c12`, the affinity at Glutamate NMDA receptor, expressed as Ki, was 1.6 nM. Further, the Activity with Mus musculus [4] is 30%. The compound further returned a concentration for half-maximal inhibition (IC50) with L cells of 15700 nM.
With `Cc1sc2nc(O)c(-c3ccccc3)c(O)c2c1C`, the inhibition constant Ki at Glutamate NMDA receptor was 1270 nM. This lies in the single-digit micromolar range.
Take `Oc1nc2sc3c(c2c(O)c1-c1cccs1)CCCC3`: the Ki on Glutamate NMDA receptor is 23100 nM.
In the case of `Cc1c(Br)sc2nc(O)c(-c3ccccc3)c(O)c12`, at Glutamate NMDA receptor, affinity was put at a Ki of 390 nM.
Turning to `CC1=C(CN)SC2NC(=O)C(c3cccc(Oc4ccccc4)c3)=C(O)C12` (centres undefined), the Ki at Glutamate NMDA receptor was 1980 nM.
As to `Cc1c(Cl)sc2nc(O)c(-c3cccc(Oc4ccccc4)c3)c(O)c12`, the Ki at Glutamate NMDA receptor came out at 23 nM. The IC50 with L cells is > 200000 nM.
Take `NCCc1c(Cl)sc2nc(O)c(-c3ccccc3)c(O)c12`: the affinity on Glutamate NMDA receptor, expressed as Ki, was 4550 nM. Moreover, on D(2) dopamine receptor, the IC50 is > 10000 nM.
In the case of `Cc1cc2c(O)c(-c3cccs3)c(O)nc2s1`, the Ki on Glutamate NMDA receptor was found to be 22700 nM.
On to `Cc1csc2nc(O)c(-c3cccs3)c(O)c12`, for which the inhibition constant (Ki) on Glutamate NMDA receptor worked out at 34000 nM. The Ki values of the last two compounds are within 1.5-fold of each other.
`CCC(C)c1csc2nc(O)c(-c3ccccc3)c(O)c12` (centres undefined): on Glutamate NMDA receptor, the Ki was found to be 940 nM.
On Glutamate NMDA receptor, `Oc1nc2sc3c(c2c(O)c1-c1cccc(Oc2ccccc2)c1)CCC3` registered an inhibition constant Ki of 118 nM. This Ki lies about 8-fold lower than the previous one.
In turn, `CCCCCCc1c(Cl)sc2nc(O)c(-c3cccc(Oc4ccccc4)c3)c(O)c12` displayed a Ki at Glutamate NMDA receptor of 80 nM. The IC50 in the data set on L cells was > 50000 nM.
For `Cc1csc2nc(O)c(-c3cccc(Oc4ccccc4)c3)c(O)c12`, the affinity at Glutamate NMDA receptor, expressed as Ki, was 330 nM. The IC50 in the data set with L cells is > 250000 nM.
On Glutamate NMDA receptor, `CCC(C)c1c(Cl)sc2nc(O)c(-c3ccccc3)c(O)c12` (centres undefined) returned a Ki of 5.8 nM.
Consider `CCc1c(Cl)sc2nc(O)c(-c3cccc(Oc4ccccc4)c3)c(O)c12`, for which the affinity on Glutamate NMDA receptor corresponds to a Ki of 1.11 nM. The Activity in the data set with Mus musculus [8] and in the data set with Mus musculus [9] was 50% throughout.
Regarding `Cc1c(Cl)sc2nc(O)c(-c3ccccc3)c(O)c12`, at Glutamate NMDA receptor, the Ki is 267 nM.
With `Oc1nc2sccc2c(O)c1-c1cccc(Oc2ccccc2)c1`, the inhibition constant (Ki) at Glutamate NMDA receptor stood at 368 nM. Besides, the midpoint of inhibition with L cells, the IC50, lay at 89200 nM.
`Oc1nc2sccc2c(O)c1-c1ccccc1`: the Ki on Glutamate NMDA receptor amounted to 16400 nM. That is a double-digit micromolar value.
